High-throughput results as filed in PubChem BioAssay.
Sampled rows, rich in hits. Any-hit rate of the full collection: about 1.9%.
RAD52 inh: RAD52 DNA annealing inhibitors, primary screen, biochemical, FRET, single point, set 2; recombinant RAD52 DNA annealing, FRET fluorescence; inhibition, % at 18.7 µM; 360,000 compounds, 0.46% hits; AID 651710, 2012;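 active = every replicate showing at least 50% inhibition; inconclusive = mean inhibition at least 50% but not in every replicate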
RAD54 branch: inhibitors of human RAD54 branch migration, primary screen, biochemical, fluorescence, single point; DNA repair and recombination protein RAD54-like (Homo sapiens), Q92698; RAD54 Holliday junction branch migration, FAM/BHQ fluorescence; inhibition, % at 10.4 µM; 360,000 compounds, 0.14% hits; AID 602329, 2012;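 active = mean normalized replicate activity at least 40 and at least half of replicates scoring 40 or more; inconclusive = only one of the two criteria met; inactive = mean below 40 and under half of replicates reaching 40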;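 note: 0% = median of neutral control wells and 100% = median of positive control wells; inhibitors cause a drop in the FAM fluorescence signal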
Target sequence (Q92698 whole entry, looked up): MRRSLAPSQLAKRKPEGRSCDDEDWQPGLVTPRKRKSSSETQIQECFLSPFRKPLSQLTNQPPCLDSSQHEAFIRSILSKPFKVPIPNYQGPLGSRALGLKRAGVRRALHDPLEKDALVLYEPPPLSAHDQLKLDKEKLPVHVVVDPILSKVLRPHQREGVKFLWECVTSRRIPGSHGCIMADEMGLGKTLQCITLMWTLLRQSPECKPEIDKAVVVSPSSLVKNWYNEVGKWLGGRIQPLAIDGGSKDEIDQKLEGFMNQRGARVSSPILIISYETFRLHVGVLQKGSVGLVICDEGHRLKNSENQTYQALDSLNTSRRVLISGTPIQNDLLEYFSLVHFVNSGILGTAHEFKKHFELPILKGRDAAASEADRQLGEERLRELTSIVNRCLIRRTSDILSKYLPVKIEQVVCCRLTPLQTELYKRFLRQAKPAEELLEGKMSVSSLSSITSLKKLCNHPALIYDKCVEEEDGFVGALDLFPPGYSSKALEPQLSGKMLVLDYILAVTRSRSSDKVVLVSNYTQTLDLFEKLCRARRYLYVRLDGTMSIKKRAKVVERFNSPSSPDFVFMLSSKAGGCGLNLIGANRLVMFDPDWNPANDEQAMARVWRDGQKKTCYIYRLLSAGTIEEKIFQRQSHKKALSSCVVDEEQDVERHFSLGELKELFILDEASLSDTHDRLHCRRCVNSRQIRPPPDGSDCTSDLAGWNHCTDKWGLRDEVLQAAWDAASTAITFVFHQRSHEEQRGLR
PglD inh: C. jejuni PglD acetyltransferase inhibitors, primary screen, biochemical, DTNB colorimetric, single point | UDP-N-acetylbacillosamine N-acetyltransferase PglD (Campylobacter jejuni) | purified PglD enzyme, DTNB colorimetric CoA detection | inhibition, % at 12.5 µM | 360,000 compounds, 0.098% hits; in the data active = inhibition above about 16%, passing the limit was not always enough; inconclusive = no clear call, values can overlap the other calls
Cneo AK release: Cryptococcus neoformans cell lysis inducers, primary screen, AK release luminescence, single concentration. C. neoformans lysis, adenylate kinase release luminescence, 4 h; normalised: neutral wells 0, clomiphene wells 100. lysis activity, % at 15 µM. 360,000 compounds, 0.2% hits;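 active = mean lysis activity across replicates of at least 80%, whatever share of replicates individually reach that level; inactive = mean lysis activity below 80%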
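Test system: log-phase Cryptococcus neoformans yeast cells. Input: 5 × 10^6 yeast cells/mL. Medium: fresh YPD growth medium. Doses: single dose. Incubation: static 4 h at 37 °C with compound, 1 h detection. Measured by: luminescent adenylate kinase detection reagent. Read-out: signal increase indicating cell lysis. Benchmarks: Clomiphene.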
Ecoli rRNA inh: reduced GFP signal of wild-type E. coli, primary screen, bacterial rRNA inhibitor project, GFP/RFP fluorescence, OD600, single point; GFP signal change (wild-type ribosome), % (test concentration not listed); E. coli WT GFP vs humanized-ribosome RFP mutants, 24 h; active compounds read low; DMSO median 0, no signal -100; 350,000 compounds, 1.6% hits;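 active = significant combined selectivity score with lowered wild-type GFP, culture density cut under 30%, mutant RFP and density less affected; inactive = any of these conditions unmet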
HepG2 tox: cytotoxicity in HepG2 cells, dose response, cytotoxicity control, cell-based, CellTiter-Glo luminescence, cherry-pick, set 4; shares compounds with Ecoli rRNA inh; HepG2 viability, ATP luminescence, 72 h; activity change, negative = cytotoxicity, unspecified at 26 µM; 30 tested, under 10 active;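 active = compounds whose fitted half-maximal signal-loss concentration is at most twice their highest valid dose; inconclusive = flat curve with 30 to 70% signal loss, or poor fit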
AID977621: growth inhibition of wild-type GFP E. coli, dose response, H69 mutant RFP, cherry-pick | shares compounds with Ecoli rRNA inh | E. coli wild-type GFP strain growth, fluorescence, 24 h | activity change, negative = inhibition at 50 µM | 1,900 tested, under 10 active | AID 977621, 2014;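 active = Wild-type ribosome reporter drop at least double the humanized mutant ribosome reporter drop, growth loss under a set limit; inconclusive = no clear call, values can overlap the other calls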;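 note: wild-type GFP and H69 mutant RFP strains grown together 50/50 in each well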
AID977628: E. coli growth inhibition, wild-type GFP versus h24 humanized RFP strain, dose response, h24 mutant RFP vs wild-type GFP, cherry-pick; shares compounds with Ecoli rRNA inh; activity change, negative = inhibition at 50 µM; AID 977628, 2014; E. coli WT GFP strain growth, fluorescence, 24 h; 1,900 tested, under 10 active;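 active = compound lowering the normal-ribosome reporter at least twice as much as the humanized-ribosome reporter, growth loss under a set limit; inconclusive = no clear call, values can overlap the other calls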;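 note: wild-type GFP and h24 humanized RFP strains co-cultured 1 to 1 per well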
The depositor's hits bear a star.

Results for CO[C@@H]1CN(C)C(=O)c2cc(NC(C)=O)ccc2OC[C@@H](C)N(Cc2ccccc2F)C[C@@H]1C ?
RAD52 inh: 2; RAD54 branch: -4; PglD inh: 1; Cneo AK release: 0; Ecoli rRNA inh: 0

What do the screens show for `O=C(O)CSc1nnc(-c2ccc(Cl)cc2Cl)n1-c1ccc(Br)cc1`?
RAD52 inh: -16; RAD54 branch: -1; PglD inh: -3; Cneo AK release: 7; Ecoli rRNA inh: -30*; AID977621: -16

What do the screens show for `CCn1c(=O)c([N+](=O)[O-])c(NCc2ccco2)c2ccccc21`?
RAD52 inh: -21; RAD54 branch: 10; PglD inh: -3; Cneo AK release: -1; Ecoli rRNA inh: 4

What do the screens show for `O=C(COc1cccc2c1CCN(Cc1ccc(Br)cc1)C2=O)N1CCOCC1`?
RAD52 inh: -15; Ecoli rRNA inh: -28*; AID977621: 7.3; AID977628: -5.1

What do the screens show for `CC(C)(C)C1CCC(OC(=O)C[N+]2(C)CCCCC2)CC1` (stereo not given)?
RAD52 inh: -6; Ecoli rRNA inh: -17*; AID977621: -2.7; AID977628: -5.8

What do the screens show for `COC(=O)c1ccc(N)c(CS(=O)(=O)c2ccc(Cl)cc2)c1`?
RAD52 inh: -12; RAD54 branch: 12; PglD inh: 3; Cneo AK release: 0; Ecoli rRNA inh: -3

What do the screens show for `CCOc1ccc2oc(-c3ccccc3)c(C(=O)N(C)C)c2c1`?
RAD52 inh: -19; RAD54 branch: -5; PglD inh: 5; Cneo AK release: -1; Ecoli rRNA inh: -26*; AID977621: -0.57; AID977628: -8.5

What do the screens show for `O=C(CSc1ccccc1)Nc1cccc(NC(=O)c2ccco2)c1`?
RAD52 inh: -23; RAD54 branch: 1; PglD inh: -2; Cneo AK release: 1; Ecoli rRNA inh: -21*; AID977621: inconclusive

How did CC(=O)Nc1cccc(Nc2nc(-c3ccccc3)nc3ccccc23)c1 do in these assays?
RAD52 inh: -12; Ecoli rRNA inh: -22*; AID977628: inconclusive

What do the screens show for `O=C(Cc1ccc(Br)cc1)Nc1cccc(-c2cn3c(n2)SCC3)c1`?
RAD52 inh: -15; Ecoli rRNA inh: -21*; AID977621: -11; AID977628: -12

What do the screens show for `COc1ccccc1CNC(=O)C[C@H]1CC[C@H]2[C@@H](COc3ccc(NC(C)=O)cc3C(=O)N2C)O1`?
RAD54 branch: 9; PglD inh: 0; Cneo AK release: -1; Ecoli rRNA inh: 2

What do the screens show for `O=C(C[C@H]1C[C@@H]2c3cc(NC(=O)C4CCC4)ccc3O[C@@H]2[C@@H](CO)O1)NCC1CC1`?
RAD52 inh: -2; RAD54 branch: 15; PglD inh: 1; Cneo AK release: -1; Ecoli rRNA inh: 2

How did CC(=O)C(C(c1ccccc1)N1CCOCC1)N1CCOCC1 (stereo not given) do in these assays?
RAD52 inh: -13; RAD54 branch: 0; PglD inh: 1; Cneo AK release: 0; Ecoli rRNA inh: 14

Results for COc1cccc(-c2cc3nc(Nc4ccc(OC)c(OC)c4)n(C)c(=O)c3s2)c1 ?
RAD52 inh: 2; RAD54 branch: -2; PglD inh: 1; Cneo AK release: -2; Ecoli rRNA inh: -6

Results for O=C(O)CCn1c(SCc2cccc3ccccc23)nc2ccccc21 ?
RAD52 inh: -17; RAD54 branch: 1; PglD inh: 2; Cneo AK release: 3; Ecoli rRNA inh: -16*; AID977621: -11; AID977628: inconclusive

How did CC(=O)c1ccc(Sc2ccccc2N)c([N+](=O)[O-])c1 do in these assays?
RAD52 inh: -23; RAD54 branch: -9; PglD inh: -5; Cneo AK release: 0; Ecoli rRNA inh: -16*; AID977628: -13

Results for C/C=C/c1ccc([C@H]2[C@H](CO)N(S(=O)(=O)Cc3ccccc3)C23CN(C(=O)C2CCOCC2)C3)cc1 ?
Ecoli rRNA inh: 1

Results for CC(=O)c1ccc(-c2cccc([C@H]3[C@@H]4C=CC[C@@H](C)[C@@H]4C(=O)N3Cc3ccccc3)c2)cc1 ?
RAD52 inh: 6; RAD54 branch: 0; PglD inh: -1; Cneo AK release: 0; Ecoli rRNA inh: -19*; AID977621: -0.09; AID977628: -8.4

How did COc1ccc2c3c([nH]c2c1)[C@H](CO)N(C(=O)c1ccncc1)CC31CN(Cc2cccnc2)C1 do in these assays?
Ecoli rRNA inh: -3

Results for COc1ccc(Nc2oc(-c3ccco3)nc2S(=O)(=O)c2ccc(F)cc2)cc1 ?
RAD52 inh: -9; RAD54 branch: -1; PglD inh: 5; Cneo AK release: -2; Ecoli rRNA inh: -29*; HepG2 tox: 8.3

How did COc1ccc(C(=O)O)cc1S(=O)(=O)Nc1cc(Cl)ccc1N1CCOCC1 do in these assays?
RAD52 inh: -12; RAD54 branch: -13; PglD inh: -3; Cneo AK release: -2; Ecoli rRNA inh: 2

How did CN(C)C(=O)c1cccc(-c2ccc3c(c2)[C@H]2[C@H](CCN2C(=O)c2ccccc2)[C@@H](CO)N3C)c1 do in these assays?
RAD52 inh: -14; RAD54 branch: -2; PglD inh: 1; Cneo AK release: -7; Ecoli rRNA inh: -10

What do the screens show for `NS(=O)(=O)c1ccc(Nc2c([N+](=O)[O-])cncc2[N+](=O)[O-])cc1`?
RAD52 inh: -18; RAD54 branch: 1; PglD inh: 4; Cneo AK release: -1; Ecoli rRNA inh: -37*; AID977628: inconclusive

Results for Cc1cc(C)cc(NS(=O)(=O)c2c(C(=O)N3CCCCCC3)c(C)n(C)c2C)c1 ?
RAD52 inh: -7; RAD54 branch: -2; PglD inh: -2; Cneo AK release: 1; Ecoli rRNA inh: -29*; AID977621: -5.3; AID977628: -7.1

How did Cc1cccc(C)c1NC(=O)COn1nnc2ccc(C(F)(F)F)cc21 do in these assays?
RAD52 inh: -7; Ecoli rRNA inh: 1

What do the screens show for `CCOc1ccc2nc(SCC3CC3(Cl)Cl)[nH]c2c1` (stereo not given)?
RAD52 inh: -11; Ecoli rRNA inh: -45

How did COc1cccc(CN2[C@H](CO)[C@H](c3ccccc3)C23CN(Cc2ccccc2OC)C3)c1 do in these assays?
Ecoli rRNA inh: -1
